From ChEMBL document CHEMBL1138578, “Synthesis and antibacterial activity of nitroaryl thiadiazole-gatifloxacin hybrids” (Eur J Med Chem, 2009)
pIC50: −log10 of the molar value. Converted amounts (≈) assume the structure as drawn.

Test system: Staphylococcus aureus
Experiment: Antibacterial activity against Staphylococcus aureus ATCC 25923 after 18 hrs by conventional agar dilution method
Format: functional
Details: ATCC 25923, 18 h
Procedure, shortened: (§1)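 Twofold dilutions in DMSO (1 mL) mixed into molten Mueller–Hinton agar (19 mL) at 50 °C. Inocula adjusted at 600 nm to about 0.5 McFarland (1.5 × 10⁸ CFU/mL), then diluted in 0.85% saline to 10⁷ CFU/mL. Plates spot-inoculated at 10⁴ CFU/spot and incubated 35–37 °C for 18 h. MIC is the lowest concentration giving no visible growth. DMSO-only control plates included.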

SMILES	MIC [µg/mL]
COc1c(N2CCN(c3nnc(-c4ccc([N+](=O)[O-])cc4)s3)C(C)C2)c(F)cc2c(=O)c(C(=O)O)cn(C3CC3)c12 (stereo unspecified)	32 (≈ 55.1 µM)
COc1c(N2CCN(c3nnc(-c4cccc([N+](=O)[O-])c4)s3)C(C)C2)c(F)cc2c(=O)c(C(=O)O)cn(C3CC3)c12 (stereo unspecified)	> 64

Test system: Staphylococcus epidermidis
Experiment: Antibacterial activity against Staphylococcus epidermidis ATCC 4940 after 18 hrs by conventional agar dilution method
Format: functional
Details: ATCC 4940, 18 h
Procedure, shortened: as §1

SMILES	MIC [µg/mL]
COc1c(N2CCN(c3nnc(-c4ccc([N+](=O)[O-])cc4)s3)C(C)C2)c(F)cc2c(=O)c(C(=O)O)cn(C3CC3)c12 (stereo unspecified)	0.0625 (≈ 0.108 µM)
COc1c(N2CCN(c3nnc(-c4cccc([N+](=O)[O-])c4)s3)C(C)C2)c(F)cc2c(=O)c(C(=O)O)cn(C3CC3)c12 (stereo unspecified)	0.0313 (≈ 0.0539 µM)

Test system: Streptococcus pneumoniae
Experiment: Antibacterial activity against Streptococcus pneumoniae ATCC 1240 after 18 hrs by conventional agar dilution method
Format: functional
Details: ATCC 1240, 18 h
Procedure, shortened: as §1

SMILES	MIC [µg/mL]
COc1c(N2CCN(c3nnc(-c4ccc([N+](=O)[O-])cc4)s3)C(C)C2)c(F)cc2c(=O)c(C(=O)O)cn(C3CC3)c12 (stereo unspecified)	0.0625 (≈ 0.108 µM)
COc1c(N2CCN(c3nnc(-c4cccc([N+](=O)[O-])c4)s3)C(C)C2)c(F)cc2c(=O)c(C(=O)O)cn(C3CC3)c12 (stereo unspecified)	1 (≈ 1.72 µM)

Test system: Bacillus subtilis
Experiment: Antibacterial activity against Bacillus subtilis ATCC 6051 after 18 hrs by conventional agar dilution method
Format: functional
Details: ATCC 6051, 18 h
Procedure, shortened: as §1

SMILES	MIC [µg/mL]
COc1c(N2CCN(c3nnc(-c4ccc([N+](=O)[O-])cc4)s3)C(C)C2)c(F)cc2c(=O)c(C(=O)O)cn(C3CC3)c12 (stereo unspecified)	0.0313 (≈ 0.0539 µM)
COc1c(N2CCN(c3nnc(-c4cccc([N+](=O)[O-])c4)s3)C(C)C2)c(F)cc2c(=O)c(C(=O)O)cn(C3CC3)c12 (stereo unspecified)	32 (≈ 55.1 µM)

Test system: Enterococcus faecalis
Experiment: Antibacterial activity against Enterococcus faecalis NCTC 6013 after 18 hrs by conventional agar dilution method
Format: functional
Details: NCTC 6013, 18 h
Procedure, shortened: as §1

SMILES	MIC [µg/mL]
COc1c(N2CCN(c3nnc(-c4ccc([N+](=O)[O-])cc4)s3)C(C)C2)c(F)cc2c(=O)c(C(=O)O)cn(C3CC3)c12 (stereo unspecified)	1 (≈ 1.72 µM)
COc1c(N2CCN(c3nnc(-c4cccc([N+](=O)[O-])c4)s3)C(C)C2)c(F)cc2c(=O)c(C(=O)O)cn(C3CC3)c12 (stereo unspecified)	> 64

Test system: Micrococcus luteus
Experiment: Antibacterial activity against Micrococcus luteus ATCC 1110 after 18 hrs by conventional agar dilution method
Format: functional
Details: ATCC 1110, 18 h
Procedure, shortened: as §1

SMILES	MIC [µg/mL]
COc1c(N2CCN(c3nnc(-c4ccc([N+](=O)[O-])cc4)s3)C(C)C2)c(F)cc2c(=O)c(C(=O)O)cn(C3CC3)c12 (stereo unspecified)	0.25 (≈ 0.431 µM)
COc1c(N2CCN(c3nnc(-c4cccc([N+](=O)[O-])c4)s3)C(C)C2)c(F)cc2c(=O)c(C(=O)O)cn(C3CC3)c12 (stereo unspecified)	1 (≈ 1.72 µM)

Test system: Escherichia coli
Experiment: Antibacterial activity against Escherichia coli ATCC 25922 after 18 hrs by conventional agar dilution method
Format: functional
Details: ATCC 25922, 18 h
Procedure, shortened: as §1

SMILES	MIC [µg/mL]
COc1c(N2CCN(c3nnc(-c4ccc([N+](=O)[O-])cc4)s3)C(C)C2)c(F)cc2c(=O)c(C(=O)O)cn(C3CC3)c12 (stereo unspecified)	16 (≈ 27.6 µM)
COc1c(N2CCN(c3nnc(-c4cccc([N+](=O)[O-])c4)s3)C(C)C2)c(F)cc2c(=O)c(C(=O)O)cn(C3CC3)c12 (stereo unspecified)	> 64

Test system: Salmonella enterica subsp. enterica serovar Typhi str. CT18
Experiment: Antibacterial activity against Salmonella typhi ATCC 19430 after 18 hrs by conventional agar dilution method
Format: functional
Details: ATCC 19430, 18 h
Procedure, shortened: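 Twofold dilutions in DMSO mixed into molten Mueller–Hinton agar at 50 °C. Inoculum adjusted at 600 nm to about 0.5 McFarland (1.5 ×10⁸ CFU/mL), then diluted in 0.85% saline to 10⁷ CFU/mL. Plates spot-inoculated at 10⁴ CFU/spot and incubated at 35–37 °C for 18 h. MIC taken as the lowest concentration with no visible growth. DMSO solvent control run at matching dilutions.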

SMILES	MIC [µg/mL]
COc1c(N2CCN(c3nnc(-c4ccc([N+](=O)[O-])cc4)s3)C(C)C2)c(F)cc2c(=O)c(C(=O)O)cn(C3CC3)c12 (stereo unspecified)	8 (≈ 13.8 µM)
COc1c(N2CCN(c3nnc(-c4cccc([N+](=O)[O-])c4)s3)C(C)C2)c(F)cc2c(=O)c(C(=O)O)cn(C3CC3)c12 (stereo unspecified)	> 64

Test system: Shigella flexneri
Experiment: Antibacterial activity against Shigella flexneri NCTC 8516 after 18 hrs by conventional agar dilution method
Format: functional
Details: NCTC 8516, 18 h
Procedure, shortened: as §1

SMILES	MIC [µg/mL]
COc1c(N2CCN(c3nnc(-c4ccc([N+](=O)[O-])cc4)s3)C(C)C2)c(F)cc2c(=O)c(C(=O)O)cn(C3CC3)c12 (stereo unspecified)	8 (≈ 13.8 µM)
COc1c(N2CCN(c3nnc(-c4cccc([N+](=O)[O-])c4)s3)C(C)C2)c(F)cc2c(=O)c(C(=O)O)cn(C3CC3)c12 (stereo unspecified)	> 64

Test system: Klebsiella pneumoniae
Experiment: Antibacterial activity against Klebsiella pneumoniae ATCC 10031 after 18 hrs by conventional agar dilution method
Format: functional
Details: ATCC 10031, 18 h
Procedure, shortened: as §1

SMILES	MIC [µg/mL]
COc1c(N2CCN(c3nnc(-c4ccc([N+](=O)[O-])cc4)s3)C(C)C2)c(F)cc2c(=O)c(C(=O)O)cn(C3CC3)c12 (stereo unspecified)	64 (≈ 110 µM)
COc1c(N2CCN(c3nnc(-c4cccc([N+](=O)[O-])c4)s3)C(C)C2)c(F)cc2c(=O)c(C(=O)O)cn(C3CC3)c12 (stereo unspecified)	> 64

Test system: Serratia marcescens
Experiment: Antibacterial activity against Serratia marcescens PTCC 1111 after 18 hrs by conventional agar dilution method
Format: functional
Details: PTCC 1111, 18 h
Procedure, shortened: as §1

SMILES	MIC [µg/mL]
COc1c(N2CCN(c3nnc(-c4ccc([N+](=O)[O-])cc4)s3)C(C)C2)c(F)cc2c(=O)c(C(=O)O)cn(C3CC3)c12 (stereo unspecified)	16 (≈ 27.6 µM)
COc1c(N2CCN(c3nnc(-c4cccc([N+](=O)[O-])c4)s3)C(C)C2)c(F)cc2c(=O)c(C(=O)O)cn(C3CC3)c12 (stereo unspecified)	> 64

Test system: Pseudomonas aeruginosa
Experiment: Antibacterial activity against Pseudomonas aeruginosa ATCC 27853 after 18 hrs by conventional agar dilution method
Format: functional
Details: ATCC 27853, 18 h
Procedure, shortened: as §1

SMILES	MIC [µg/mL]
COc1c(N2CCN(c3nnc(-c4ccc([N+](=O)[O-])cc4)s3)C(C)C2)c(F)cc2c(=O)c(C(=O)O)cn(C3CC3)c12 (stereo unspecified)	> 64
COc1c(N2CCN(c3nnc(-c4cccc([N+](=O)[O-])c4)s3)C(C)C2)c(F)cc2c(=O)c(C(=O)O)cn(C3CC3)c12 (stereo unspecified)	> 64

Test system: not listed separately
Experiment: Cytotoxicity against mouse NIH/3T3 cells after 72 hrs by MTT assay
Format: cell-based
Details: NIH3T3, 72 h
Procedure, shortened: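 Exponential-phase NIH/3T3 fibroblasts trypsinized and diluted in complete medium to 5 × 10⁴ cells/mL, then plated in 96-well plates. Serial compound dilutions added, each in triplicate, with cell-only wells as the viability control. Incubation 72 h, then MTT (5 mg/mL solution) added for 1 h and the medium replaced for colorimetric read-out.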

SMILES	pIC50
COc1c(N2CCN(c3nnc(-c4ccc([N+](=O)[O-])cc4)s3)C(C)C2)c(F)cc2c(=O)c(C(=O)O)cn(C3CC3)c12 (stereo unspecified)	3.65
COc1c(N2CCN(c3nnc(-c4cccc([N+](=O)[O-])c4)s3)C(C)C2)c(F)cc2c(=O)c(C(=O)O)cn(C3CC3)c12 (stereo unspecified)	3.79
